Data set [1] has as its system Respiratory syncytial virus. Description: Antiviral activity against Respiratory syncytial virus infected in human Hep2 cells assessed as inhibition of virus-induced cytopathogenic effect by plaque reduction assay. In kind it is functional, organism-based. The settings on record: HEp-2.
Data set [2] in a line: Cytotoxicity against human Hep2 cells. Format: cell-based, HEp-2. The following applies: read-out: TC50 (the source's name).
A short description of data set [3]: Therapeutic index, ratio of TC50 for human Hep2 cells to IC50 for Respiratory syncytial virus infected in human Hep2 cells. Format: cell-based, HEp-2. The settings on record: read-out: TI. The method, boiled down:
(§1)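 Antiviral IC50 came from a virus-induced cytopathic effect reduction assay in infected cells. Therapeutic index was calculated as TC50 divided by IC50.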

A further data set deals with Human respirovirus 3. As to the kind of experiment: Antiviral activity against Parainfluenza virus type 3 infected in human Hep2 cells assessed as inhibition of virus-induced cytopathogenic effect by plaque reduction assay. The settings on record: Human respirovirus 3, HEp-2. In kind it is functional, organism-based. (Damage to the host cells serves as the signal in cytopathic effect assays.)

Another data set relates to Influenza A virus. Description: Antiviral activity against Influenza A virus infected in MDCK cells assessed as inhibition of virus-induced cytopathogenic effect by plaque reduction assay. Format: functional, organism-based.
The nature of data set [4]: Therapeutic index, ratio of TC50 for human Hep2 cells to IC50 for Parainfluenza virus type 3 infected in human Hep2 cells. In kind it is cell-based, HEp-2. The following applies: read-out: TI. Summed up: as §1
A short description of data set [5]: Cytotoxicity against MDCK cells. Format: cell-based, Canis lupus familiaris. The following applies: dog, read-out: TC50 (the source's name).
A short description of data set [6]: Therapeutic index, ratio of TC50 for MDCK cells to IC50 for Influenza A virus infected in MDCK cells. The following applies: dog, read-out: TI. Format: cell-based. The method, boiled down:
as §1

Each structure is given as a SMILES string. pIC50: −log10 of the molar value. Some results are limits rather than exact numbers.

As to `CC(C)[C@@H](C)/C=C/[C@@H](C)[C@H]1CC[C@H]2C3=CC[C@H]4C[C@@H](O)CC[C@]4(C)[C@H]3CC[C@]12C`, the figures for the pIC50 (in data set [1]; in the data set with Human respirovirus 3; in the data set with Influenza A virus) were 4.30, 4.30 and 3.69, respectively. For the same compound, the CC50 worked out at 303 µM in data set [2] and 405 µM in data set [5]. Also, the selectivity ratio stood at 6 in data set [3], 6 in data set [4] and 2 in data set [6].
For `CC(=O)O[C@H]1C[C@@H]2O[C@@]2(C)C[C@@H]2OC(=O)[C@H](C)[C@H]2[C@H]2C=C1C(=O)O2`, the pIC50 in data set [1] is 4.21; in the data set on Human respirovirus 3, 3.73; with Influenza A virus, 3.73. Also, the CC50 in data set [2] and in data set [5] was 186 µM throughout. In addition, the selectivity ratio in data set [3] was 3; in data set [4], 1; in data set [6] it was 1.
Regarding `COc1ccc(-c2oc3cc(OC)c(OC)c(O)c3c(=O)c2OS(=O)(=O)O)cc1`, the pIC50 in data set [1] is 4.10; in the data set with Human respirovirus 3, 4.71; with Influenza A virus it was 4.10. The CC50 in data set [2] was found to be 472 µM; in data set [5] it was 237 µM. For the same compound, the selectivity ratio in data set [3] stood at 6; in data set [4], 24; in data set [6], 3.
For `C[C@H]1C(=O)O[C@H]2C[C@]3(C)O[C@H]3CCC3=C[C@@H](OC3=O)[C@@H]21`, the values for the pIC50 (in data set [1]; in the data set on Human respirovirus 3; in the data set with Influenza A virus) were 4.43, 4.43 and less than 3.44, respectively. In addition, the CC50 in data set [2] and in data set [5] was 600 µM each time. Moreover, the selectivity ratio was 16 in data set [3], 16 in data set [4] and less than 1.7 in data set [6].
Turning to `C[C@H]1C(=O)O[C@H]2C[C@]3(C)O[C@H]3[C@@H]3O[C@@H]3C3=C[C@@H](OC3=O)[C@@H]21` [DIHYDROMIKANOLIDE], the pIC50 (in data set [1]; with Human respirovirus 3; in the data set with Influenza A virus) was 3.85 each time. Further, the CC50 in data set [2] and in data set [5] was 214 µM throughout. For the same compound, the selectivity ratio in data set [3], in data set [4] and in data set [6] was 1.5 each time.
`COc1ccc(-c2oc3cc(OC)c(OC)c(O)c3c(=O)c2O)cc1` [MIKANIN]: the pIC50 in data set [1] was 4.26; in the data set on Human respirovirus 3, 4.38; with Influenza A virus, 3.78. Also, the CC50 was found to be 83.1 µM in data set [2] and 500 µM in data set [5]. For the same compound, the selectivity ratio is 1.5 in data set [3], 2 in data set [4] and 3 in data set [6].
`NC(=O)c1ncn([C@@H]2O[C@H](CO)[C@@H](O)[C@H]2O)n1` [RIBAVIRIN]: the pIC50 in data set [1] was 4.97; in the data set with Human respirovirus 3, 4.97; in the data set with Influenza A virus, 4.37. Further, in data set [5], the CC50 was more than 256 µM.

A word on the pIC50: it is the negative decadic logarithm of the IC50, by convention in mol/L.

The values above are taken from ChEMBL document CHEMBL1151977, “Antiviral constituents against respiratory viruses from Mikania micrantha” (J Nat Prod, 2009).
